Test results as given in ChEMBL document CHEMBL4373647, “Design, synthesis, and antimicrobial evaluation of 1,4-dihydroindeno[1,2-c]pyrazole tethered carbohydrazide hybrids: exploring their in silico ADMET, ergosterol inhibition and ROS inducing potential” (Medchemcomm, 2019).
Values after ≈ are worked out from the molar mass of the structure shown. Active and inactive are the calls of the source. No cut-off for these calls is given here.

Assays:
Assay type in all cases: functional
Staphylococcus aureus [1] = test: Ratio of MBC to MIC against Staphylococcus aureus MTCC 96
Micrococcus luteus [2] = test: Ratio of MBC to MIC against Micrococcus luteus MTCC 2470
Micrococcus luteus [3] = test: Antibacterial activity against Micrococcus luteus MTCC 2470 assessed as inhibition of bacterial growth incubated for 24 hrs by agar well diffusion method; conditions: MTCC 2470, 24 h
Method in brief: (§1)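 Strains from MTCC; inoculum at 0.5 McFarland spread on Mueller-Hinton agar; 6 mm wells loaded with compound over 125–0.97 µg/mL; ciprofloxacin positive control (same range), DMSO negative control. Plates held 24 h at 37 °C; MIC taken as lowest concentration giving a clear inhibition zone. Triplicate runs, mean MIC reported.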

Staphylococcus aureus [4] = test: Antibacterial activity against Staphylococcus aureus MTCC 96 assessed as inhibition of bacterial growth incubated for 24 hrs by agar well diffusion method; conditions: MTCC 96, 24 h; method in brief: as §1
Bacillus subtilis = test: Antibacterial activity against Bacillus subtilis MTCC 121 assessed as inhibition of bacterial growth incubated for 24 hrs by agar well diffusion method; conditions: MTCC 121, 24 h; method in brief: as §1
Escherichia coli [5] = test: Antibacterial activity against Escherichia coli MTCC 739 assessed as inhibition of bacterial growth incubated for 24 hrs by agar well diffusion method; conditions: MTCC 739, 24 h; method in brief: as §1
Pseudomonas aeruginosa [6] = test: Antibacterial activity against Pseudomonas aeruginosa MTCC 2453 assessed as inhibition of bacterial growth incubated for 24 hrs by agar well diffusion method; conditions: MTCC 2453, 24 h; method in brief: as §1
Raoultella planticola [7] = test: Antibacterial activity against Klebsiella planticola MTCC 530 assessed as inhibition of bacterial growth incubated for 24 hrs by agar well diffusion method; conditions: MTCC 530, 24 h; method in brief: as §1
Candida albicans [8] = test: Antifungal activity against Candida albicans MTCC 3017 assessed as inhibition of fungal growth incubated for 24 hrs by agar well diffusion method; conditions: MTCC 3017, 24 h
Method in brief: (§2)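 Candida strains from MTCC, pre-cultured and spread on Mueller Hinton agar. Wells received compound dissolved in 10% DMSO, 125–0.97 µg/mL; miconazole standard over the same range, DMSO negative control. After 24 h at 37 °C, MIC was read as the lowest concentration giving an inhibition zone. Duplicate experiments, means given.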

Candida albicans [9] = test: Antifungal activity against Candida albicans MTCC 227 assessed as inhibition of fungal growth incubated for 24 hrs by agar well diffusion method; conditions: MTCC 227, 24 h; method in brief: as §2
Candida albicans [10] = test: Antifungal activity against Candida albicans MTCC 3018 assessed as inhibition of fungal growth incubated for 24 hrs by agar well diffusion method; conditions: MTCC 3018, 24 h; method in brief: as §2
Candida albicans [11] = test: Antifungal activity against Candida albicans MTCC 4748 assessed as inhibition of fungal growth incubated for 24 hrs by agar well diffusion method; conditions: MTCC 4748, 24 h; method in brief: as §2
Candida albicans [12] = test: Antifungal activity against Candida albicans MTCC 7315 assessed as inhibition of fungal growth incubated for 24 hrs by agar well diffusion method; conditions: MTCC 7315, 24 h; method in brief: as §2
Nakaseomyces glabratus [13] = test: Antifungal activity against Candida glabrata MTCC 3019 assessed as inhibition of fungal growth incubated for 24 hrs by agar well diffusion method; conditions: MTCC 3019, 24 h; method in brief: as §2
Micrococcus luteus [14] = test: Bactericidal activity against Micrococcus luteus MTCC 2470 assessed as bacterial killing incubated for 24 hrs; conditions: MTCC 2470, 24 h
Method in brief: (§3)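 Broth tube assay: compound at 0–125 µg/mL in Mueller Hinton broth, overnight culture added to 0.5 McFarland (1.5 × 10^8 cfu/mL), held 24 h at 37 °C. 10 µL from each tube plated on Mueller Hinton agar. MBC is the lowest concentration that kills the strain. Duplicates, means reported.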

Staphylococcus aureus [15] = test: Bactericidal activity against Staphylococcus aureus MTCC 96 assessed as bacterial killing incubated for 24 hrs; conditions: MTCC 96, 24 h; method in brief: as §3
Staphylococcus aureus [16] = test: Bactericidal activity against Staphylococcus aureus MLS-16 MTCC 2940 assessed as bacterial killing incubated for 24 hrs; conditions: MLS-16 MTCC 2940, 24 h; method in brief: as §3
Escherichia coli [17] = test: Bactericidal activity against Escherichia coli MTCC 739 assessed as bacterial killing incubated for 24 hrs; conditions: MTCC 739, 24 h; method in brief: as §3
Pseudomonas aeruginosa [18] = test: Bactericidal activity against Pseudomonas aeruginosa MTCC 2453 assessed as bacterial killing incubated for 24 hrs; conditions: MTCC 2453, 24 h; method in brief: as §3
Raoultella planticola [19] = test: Bactericidal activity against Klebsiella planticola MTCC 530 assessed as bacterial killing incubated for 24 hrs; conditions: MTCC 530, 24 h; method in brief: as §3
Pichia kudriavzevii [20] = test: Antifungal activity against Candida krusei MTCC 3020 assessed as inhibition of fungal growth incubated for 24 hrs by agar well diffusion method; conditions: MTCC 3020, 24 h; method in brief: as §2
Candida albicans [21] = test: Fungicidal activity against Candida albicans MTCC 183 assessed as fungal killing incubated for 24 hrs
Method in brief: (§4)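 Compound at 125–0.97 µg/mL in Mueller Hinton broth in microcentrifuge tubes, each Candida strain added, held 24 h at 37 °C. 10 µL of the treated suspension plated on Mueller Hinton agar and incubated a further 24 h at 37 °C. MFC is the lowest concentration that kills the strain. Duplicates, means reported.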

Candida albicans [22] = test: Fungicidal activity against Candida albicans MTCC 227 assessed as fungal killing incubated for 24 hrs; conditions: MTCC 227, 24 h; method in brief: as §4
Candida albicans [23] = test: Fungicidal activity against Candida albicans MTCC 3018 assessed as fungal killing incubated for 24 hrs; conditions: MTCC 3018, 24 h; method in brief: as §4
Candida albicans [24] = test: Fungicidal activity against Candida albicans MTCC 4748 assessed as fungal killing incubated for 24 hrs; conditions: MTCC 4748, 24 h; method in brief: as §4
Candida albicans [25] = test: Fungicidal activity against Candida albicans MTCC 7315 assessed as fungal killing incubated for 24 hrs; conditions: MTCC 7315, 24 h; method in brief: as §4
Candida parapsilosis [26] = test: Fungicidal activity against Candida parapsilosis MTCC 1744 assessed as fungal killing incubated for 24 hrs; conditions: Lodderomyces parapsilosis, MTCC 1744, 24 h; method in brief: as §4
Nakaseomyces glabratus [27] = test: Fungicidal activity against Candida glabrata MTCC 3019 assessed as fungal killing incubated for 24 hrs; conditions: MTCC 3019, 24 h; method in brief: as §4
Pichia sporocuriosa [28] = test: Fungicidal activity against Issatchenkia hanoiensis MTCC 4755 assessed as fungal killing incubated for 24 hrs; conditions: MTCC 4755, 24 h; method in brief: as §4
Candida albicans [29] = test: Ratio of MFC to MIC against Candida albicans MTCC 227
Method in brief: (§5)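 MIC by agar well diffusion: Candida lawns on Mueller-Hinton agar, wells loaded with compound in 10% DMSO (125–0.97 µg/mL), 24 h at 37 °C, lowest concentration giving an inhibition zone. MFC: compound in Mueller-Hinton broth (125–0.97 µg/mL) with yeast, 24 h at 37 °C, 10 µL plated on agar, lowest killing concentration after 24 h. Ratio is MFC/MIC.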

Candida albicans [30] = test: Ratio of MFC to MIC against Candida albicans MTCC 1637
Candida albicans [31] = test: Ratio of MFC to MIC against Candida albicans MTCC 4748; method in brief: as §5
Candida albicans [32] = test: Ratio of MFC to MIC against Candida albicans MTCC 7315; method in brief: as §5
Candida parapsilosis [33] = test: Ratio of MFC to MIC against Candida parapsilosis MTCC 1744; method in brief: as §5
Pichia kudriavzevii [34] = test: Ratio of MFC to MIC against Candida krusei MTCC 3020; method in brief: as §5
Pichia sporocuriosa [35] = test: Ratio of MFC to MIC against Issatchenkia hanoiensis MTCC 4755; method in brief: as §5
Escherichia coli [36] = test: Ratio of MBC to MIC for Escherichia coli MTCC 739
Pseudomonas aeruginosa [37] = test: Ratio of MBC to MIC for Pseudomonas aeruginosa MTCC 2453
Raoultella planticola [38] = test: Ratio of MBC to MIC for Klebsiella planticola MTCC 530

Row | SMILES | Ratio (Staphylococcus aureus [1]) | Ratio (Micrococcus luteus [2]) | MIC (Micrococcus luteus [3]) [µg/mL] | MIC (Staphylococcus aureus [4]) [µg/mL] | MIC (Bacillus subtilis) [µg/mL] | MIC (Escherichia coli [5]) [µg/mL] | MIC (Pseudomonas aeruginosa [6]) [µg/mL] | MIC (Raoultella planticola [7]) [µg/mL] | MIC (Candida albicans [8]) [µg/mL] | MIC (Candida albicans [9]) [µg/mL] | MIC (Candida albicans [10]) [µg/mL] | MIC (Candida albicans [11]) [µg/mL] | MIC (Candida albicans [12]) [µg/mL] | MIC (Nakaseomyces glabratus [13]) [µg/mL] | MBC (Micrococcus luteus [14]) [µg/mL] | MBC (Staphylococcus aureus [15]) [µg/mL] | MBC (Staphylococcus aureus [16]) [µg/mL] | MBC (Escherichia coli [17]) [µg/mL] | MBC (Pseudomonas aeruginosa [18]) [µg/mL] | MBC (Raoultella planticola [19]) [µg/mL] | also measured
1 | COc1ccc2c(c1)Cc1c(C(=O)N/N=C/c3ccc(O)c(OC)c3)n[nH]c1-2 | 2 | 2 | 3.9 (≈ 10.3 µM) | 3.9 (≈ 10.3 µM) | 7.8 (≈ 20.6 µM) | 3.9 (≈ 10.3 µM) | 7.8 (≈ 20.6 µM) | 3.9 (≈ 10.3 µM) | 3.9 (≈ 10.3 µM) | 3.9 (≈ 10.3 µM) | 7.8 (≈ 20.6 µM) | 7.8 (≈ 20.6 µM) | 7.8 (≈ 20.6 µM) | 7.8 (≈ 20.6 µM) | 7.8 (≈ 20.6 µM) | 7.8 (≈ 20.6 µM) | 7.8 (≈ 20.6 µM) | 7.8 (≈ 20.6 µM) | 15.6 (≈ 41.2 µM) | 7.8 (≈ 20.6 µM) | MIC (Pichia kudriavzevii [20]): 7.8 µg/mL (≈ 20.6 µM); MFC (Candida albicans [21]; MTCC 183, 24 h): 31.2 µg/mL (≈ 82.5 µM); MFC (Candida albicans [22]): 7.8 µg/mL (≈ 20.6 µM); MFC (Candida albicans [23]): 15.6 µg/mL (≈ 41.2 µM); MFC (Candida albicans [24]): 15.6 µg/mL (≈ 41.2 µM); MFC (Candida albicans [25]): 15.6 µg/mL (≈ 41.2 µM); MFC (Candida parapsilosis [26]): 15.6 µg/mL (≈ 41.2 µM); MFC (Nakaseomyces glabratus [27]): 15.6 µg/mL (≈ 41.2 µM); MFC (Pichia sporocuriosa [28]): 31.2 µg/mL (≈ 82.5 µM); Ratio (Candida albicans [29]): 2; Ratio (Candida albicans [30]): 2; Ratio (Candida albicans [31]): 2; Ratio (Candida albicans [32]): 2; Ratio (Candida parapsilosis [33]): 2; Ratio (Pichia kudriavzevii [34]): 2; Ratio (Pichia sporocuriosa [35]): 2; Ratio (Escherichia coli [36]): 2; Ratio (Pseudomonas aeruginosa [37]): 2; Ratio (Raoultella planticola [38]): 2
2 | O=C(N/N=C/c1ccc(O)cc1)c1n[nH]c2c1Cc1cc(F)ccc1-2 | 2 | 2 | 7.8 (≈ 23.2 µM) | 3.9 (≈ 11.6 µM) | 7.8 (≈ 23.2 µM) | 3.9 (≈ 11.6 µM) | 7.8 (≈ 23.2 µM) | 7.8 (≈ 23.2 µM) | 7.8 (≈ 23.2 µM) | 7.8 (≈ 23.2 µM) | 15.6 (≈ 46.4 µM) | 15.6 (≈ 46.4 µM) | 15.6 (≈ 46.4 µM) | 15.6 (≈ 46.4 µM) | 15.6 (≈ 46.4 µM) | 7.8 (≈ 23.2 µM) | 7.8 (≈ 23.2 µM) | 7.8 (≈ 23.2 µM) | 15.6 (≈ 46.4 µM) | 15.6 (≈ 46.4 µM) | MIC (Pichia kudriavzevii [20]): 15.6 µg/mL (≈ 46.4 µM); MFC (Candida albicans [21]): inactive; MFC (Candida albicans [22]): 15.6 µg/mL (≈ 46.4 µM); MFC (Candida albicans [23]): 31.2 µg/mL (≈ 92.8 µM); MFC (Candida albicans [24]): 31.2 µg/mL (≈ 92.8 µM); MFC (Candida albicans [25]): 31.2 µg/mL (≈ 92.8 µM); MFC (Candida parapsilosis [26]): 31.2 µg/mL (≈ 92.8 µM); MFC (Nakaseomyces glabratus [27]): 31.2 µg/mL (≈ 92.8 µM); MFC (Pichia sporocuriosa [28]): 62.4 µg/mL (≈ 186 µM); Ratio (Candida albicans [29]): 2; Ratio (Candida albicans [30]): 2; Ratio (Candida albicans [31]): 2; Ratio (Candida albicans [32]): 2; Ratio (Candida parapsilosis [33]): 2; Ratio (Pichia kudriavzevii [34]): 2; Ratio (Pichia sporocuriosa [35]): 2; Ratio (Escherichia coli [36]): 2; Ratio (Pseudomonas aeruginosa [37]): 2; Ratio (Raoultella planticola [38]): 2
